In publication PMC3858399 (Journal of medicinal chemistry, 2013):
Entries after “also recorded” stand apart in the source; their conditions may differ. Like-named read-outs stand apart in the source and are kept apart here.

Columns and labels:
[1] = test system: mice with chronic constriction injury (CCI) of the sciatic nerve; conditions: cited from earlier work; for Reversal of neuropathic pain following CCI in mice: via an A3AR-mediated mechanism
[2] = test system: mice with chronic constriction injury (CCI) of the sciatic nerve; experiment: CCI model of neuropathic pain; format: in vivo, mouse; conditions: for Effect on Paw Withdrawal Thresholds (PWT) in contralateral paws: data not shown; for Time of maximal effect on mechano-allodynia: i.p. 3 µmol/kg on D7 after CCI; for Reversal of mechano-allodynia after CCI: i.p. 3 µmol/kg on day 7 (D7) after CCI, mouse
In short: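 Male CD-1 mice (25–30 g), housed 4–5 per cage with a 12 h light/dark cycle. CCI of the left sciatic nerve (Bennett model) under isoflurane (3% induction, 2% maintenance in 100% O2); wound closed with a muscle suture and skin clip. Test compound or vehicle (5% DMSO in saline) given i.p. at 3 µmol/kg on D7, at peak mechano-allodynia. Experimenters blinded; mean ± SEM.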

[3] = test system: A3AR−/− mice with CCI of the sciatic nerve; experiment: CCI model of neuropathic pain in A3AR knockout mice; format: in vivo, mouse; conditions: i.p. 3 µmol/kg, male A3AR knock-out mice
[4] = molecular target: T1, hA3AR (Homo sapiens, UniProt P0DMS8); experiment: Radioligand binding at hA3AR
T1 sequence (P0DMS8 1-318): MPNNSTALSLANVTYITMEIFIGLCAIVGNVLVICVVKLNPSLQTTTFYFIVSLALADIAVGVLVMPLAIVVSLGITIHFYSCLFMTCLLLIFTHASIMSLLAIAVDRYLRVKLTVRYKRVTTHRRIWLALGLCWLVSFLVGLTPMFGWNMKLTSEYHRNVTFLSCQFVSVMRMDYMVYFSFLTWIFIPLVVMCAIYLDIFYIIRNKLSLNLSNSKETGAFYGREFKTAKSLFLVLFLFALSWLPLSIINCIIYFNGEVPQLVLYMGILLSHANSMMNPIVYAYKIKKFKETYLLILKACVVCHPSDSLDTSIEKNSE

[5] = molecular target: T2, mA1AR (Mus musculus, UniProt Q60612); format: cell-based; conditions: tested up to 10 µM
T2 sequence (Q60612 1-326): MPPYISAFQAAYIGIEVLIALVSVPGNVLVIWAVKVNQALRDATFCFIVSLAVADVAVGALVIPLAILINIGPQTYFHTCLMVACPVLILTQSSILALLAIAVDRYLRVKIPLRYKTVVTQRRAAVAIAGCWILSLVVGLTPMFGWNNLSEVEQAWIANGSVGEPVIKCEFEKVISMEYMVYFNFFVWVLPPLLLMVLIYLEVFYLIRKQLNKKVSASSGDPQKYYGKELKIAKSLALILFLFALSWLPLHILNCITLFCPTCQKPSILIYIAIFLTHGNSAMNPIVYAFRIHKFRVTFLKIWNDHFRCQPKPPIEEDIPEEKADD

[6] = molecular target: T3, mA3AR (Mus musculus, UniProt Q61618); experiment: Radioligand binding at mA3AR
T3 sequence (Q61618 1-319): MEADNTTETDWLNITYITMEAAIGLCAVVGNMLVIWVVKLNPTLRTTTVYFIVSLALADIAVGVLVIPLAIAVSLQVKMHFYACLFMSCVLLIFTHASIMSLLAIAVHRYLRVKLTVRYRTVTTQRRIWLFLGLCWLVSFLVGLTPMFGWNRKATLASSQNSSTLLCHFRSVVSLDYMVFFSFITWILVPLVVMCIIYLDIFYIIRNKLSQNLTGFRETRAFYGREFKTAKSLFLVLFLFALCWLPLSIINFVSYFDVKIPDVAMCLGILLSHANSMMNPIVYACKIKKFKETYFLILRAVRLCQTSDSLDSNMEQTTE

In the case of `CNC(=O)[C@H]1O[C@@H](n2cnc3c(NCc4cccc(I)c4)ncnc32)[C@H](O)[C@@H]1O` [1a, N^6-(3-iodobenzyl)adenosine-5'-N-methyluronamide], the “Effect on Paw Withdrawal Thresholds (PWT) in contralateral paws” value (from here on “Effect on Paw Withdrawal Thresholds”) [1] is given as “lacked effect” and the “Reversal of neuropathic pain following CCI in mice” value [1] is given as “reverse the development of neuropathic pain”.
In the case of `CNC(=O)[C@H]1O[C@@H](n2cnc3c(NCc4cccc(I)c4)nc(Cl)nc32)[C@H](O)[C@@H]1O` [1b, 2-Chloro-N^6-(3-iodobenzyl)adenosine-5'-N-methyluronamide], the “Effect on Paw Withdrawal Thresholds” value [1] is listed as “lacked effect” and the “Reversal of neuropathic pain following CCI in mice” value [1] is listed as “reverse the development of neuropathic pain”.
For `CNC(=O)[C@@]12C[C@@H]1[C@@H](n1cnc3c(NCc4cccc(Cl)c4)nc(C#Cc4ccc(S(=O)(=O)O)cc4)nc31)[C@H](O)[C@@H]2O` [Compound 6, 4-((6-(3-Chlorobenzylamino)-9-((1S,2R,3S,4R,5S)-3,4-dihydroxy-5-(methylcarbamoyl)bicyclo[3.1.0]hexan-2-yl)-9H-purin-2-yl)ethynyl)benzenesulfonic acid], the “Effect on Paw Withdrawal Thresholds” value [2] was “lacked effect”, the “Time of maximal effect on mechano-allodynia” value [2] was no more than 1 h and the “Reversal of mechano-allodynia after CCI” value [2] was “reversed mechano-allodynia”. The “Anti-allodynic effect in A3AR−/− mice” value [3] was “significantly but not completely abrogated; also recorded: retained the ability to produce a small protective effect”.
In the case of `CNC(=O)[C@@]12C[C@@H]1[C@@H](n1cnc3c(NCc4cccc(Cl)c4)nc(C#Cc4cccc(S(=O)(=O)O)c4)nc31)[C@H](O)[C@@H]2O` [Compound 7, 3-((6-(3-Chlorobenzylamino)-9-((1S,2R,3S,4R,5S)-3,4-dihydroxy-5-(methylcarbamoyl)bicyclo[3.1.0]hexan-2-yl)-9H-purin-2-yl)ethynyl)benzenesulfonic acid], the “Effect on Paw Withdrawal Thresholds” value [2] is reported as “lacked effect”, the “Time of maximal effect on mechano-allodynia” value [2] is reported as no more than 1 h and the “Reversal of mechano-allodynia after CCI” value [2] is reported as “reversed mechano-allodynia”. The “A3AR selectivity in comparison to the A1AR and A2AAR” value [4] was > 10,000 fold, the “Functional activity at the mA1AR” value [5] was “completely inactive up to 10 µM” and the “A3AR selectivity in comparison to the A1AR and A2AAR” value [6] was greater than 1000 fold. The “Anti-allodynic effect in A3AR−/− mice” value [3] was “completely lost; also recorded: completely eliminated”.
In the case of `CCCOC(=O)c1c(-c2ccccc2)nc(CC)c(C(=O)SCC)c1CCC` [compound 45, 5-propyl-2-ethyl-4-propyl-3-(ethylsulfanylcarbonyl)-6-phenylpyridine-5-carboxylate, reference compound], the “Blocking of the anti-allodynic effects of A3AR agonist 1a” value ([1]; antagonist administered systemically, identical CCI model) is given as “completely effective” and the “Effect of antagonist on the anti-allodynic actions of systemic agonist 7” value ([2]; 45 intrathecal 3 nmol, 7 at 3 µmol/kg) is given as “had no effect; also recorded: did not block the effects of systemic 7”.
